# Values joined by “and” are separate entries in the source; they are usually repeats but may differ in a detail not shown here. Identical values can stand only once. Like-named read-outs stand apart in the source and are kept apart here.
# Experiments:
# [1] = DPPH free radical scavenging activity; details: for IC50: read-out: DPPH scavenging IC50
# [2] = Superoxide anion scavenging assay; details: for IC50: read-out: superoxide anion scavenging IC50
# jack bean urease = jack bean urease (Canavalia ensiformis, UniProt P07374); assay: Urease inhibition assay; format: biochemical; details: for IC50: 3 experiments
# Chain of jack bean urease (P07374 whole entry, looked up): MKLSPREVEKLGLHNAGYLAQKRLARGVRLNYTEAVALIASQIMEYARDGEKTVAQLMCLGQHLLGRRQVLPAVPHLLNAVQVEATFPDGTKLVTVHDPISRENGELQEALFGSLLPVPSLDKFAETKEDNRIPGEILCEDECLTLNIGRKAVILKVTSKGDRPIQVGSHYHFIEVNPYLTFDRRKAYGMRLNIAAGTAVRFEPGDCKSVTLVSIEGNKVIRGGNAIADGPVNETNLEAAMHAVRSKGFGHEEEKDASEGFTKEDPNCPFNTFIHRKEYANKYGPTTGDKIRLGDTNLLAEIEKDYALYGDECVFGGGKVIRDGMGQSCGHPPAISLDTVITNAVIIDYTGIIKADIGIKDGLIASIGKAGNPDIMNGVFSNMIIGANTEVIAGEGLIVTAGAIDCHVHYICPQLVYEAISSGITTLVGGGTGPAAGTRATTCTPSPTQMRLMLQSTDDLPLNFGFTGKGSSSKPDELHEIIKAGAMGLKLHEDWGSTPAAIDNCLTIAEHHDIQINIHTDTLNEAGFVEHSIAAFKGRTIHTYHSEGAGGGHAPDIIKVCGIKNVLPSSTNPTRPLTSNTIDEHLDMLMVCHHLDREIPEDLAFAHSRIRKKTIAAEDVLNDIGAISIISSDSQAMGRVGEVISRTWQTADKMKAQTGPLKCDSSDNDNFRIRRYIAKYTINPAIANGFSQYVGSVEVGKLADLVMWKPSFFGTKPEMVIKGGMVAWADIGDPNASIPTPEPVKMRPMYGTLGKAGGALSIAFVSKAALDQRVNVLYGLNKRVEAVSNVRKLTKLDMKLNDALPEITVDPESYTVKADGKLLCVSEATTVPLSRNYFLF
# [3] = target: Bacillus Pasteurii urease (Sporosarcina pasteurii, UniProt P41020); assay: Urease inhibition assay; format: biochemical; details: 3 experiments
# Chain of Bacillus Pasteurii urease (P41020 whole entry): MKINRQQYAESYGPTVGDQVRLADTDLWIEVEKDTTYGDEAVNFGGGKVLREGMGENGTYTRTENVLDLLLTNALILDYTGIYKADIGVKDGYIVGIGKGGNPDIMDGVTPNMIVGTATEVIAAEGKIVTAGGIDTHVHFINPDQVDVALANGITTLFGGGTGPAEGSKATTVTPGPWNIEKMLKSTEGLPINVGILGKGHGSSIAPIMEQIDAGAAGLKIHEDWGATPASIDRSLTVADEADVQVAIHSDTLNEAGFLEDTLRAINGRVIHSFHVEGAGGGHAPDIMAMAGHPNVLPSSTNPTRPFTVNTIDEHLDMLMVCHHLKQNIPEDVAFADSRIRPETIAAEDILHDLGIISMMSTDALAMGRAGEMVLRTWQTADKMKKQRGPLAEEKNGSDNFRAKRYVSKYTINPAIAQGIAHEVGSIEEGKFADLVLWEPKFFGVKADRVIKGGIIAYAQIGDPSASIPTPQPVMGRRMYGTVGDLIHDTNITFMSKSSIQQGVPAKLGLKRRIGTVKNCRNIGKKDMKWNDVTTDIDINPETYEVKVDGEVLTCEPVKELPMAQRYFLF
# Chain of Bacillus Pasteurii urease (P41021 whole entry partner): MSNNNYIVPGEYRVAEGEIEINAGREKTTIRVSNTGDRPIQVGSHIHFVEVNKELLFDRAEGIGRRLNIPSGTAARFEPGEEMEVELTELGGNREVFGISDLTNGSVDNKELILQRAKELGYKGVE
# Chain of Bacillus Pasteurii urease (P41022 whole entry partner): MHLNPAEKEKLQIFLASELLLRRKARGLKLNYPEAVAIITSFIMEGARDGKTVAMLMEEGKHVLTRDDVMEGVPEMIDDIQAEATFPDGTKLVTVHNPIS
# α-Glucosidase = α-Glucosidase (Saccharomyces cerevisiae, UniProt P53341); assay: α-Glucosidase inhibition assay; format: biochemical
# Chain of α-Glucosidase (P53341 whole entry): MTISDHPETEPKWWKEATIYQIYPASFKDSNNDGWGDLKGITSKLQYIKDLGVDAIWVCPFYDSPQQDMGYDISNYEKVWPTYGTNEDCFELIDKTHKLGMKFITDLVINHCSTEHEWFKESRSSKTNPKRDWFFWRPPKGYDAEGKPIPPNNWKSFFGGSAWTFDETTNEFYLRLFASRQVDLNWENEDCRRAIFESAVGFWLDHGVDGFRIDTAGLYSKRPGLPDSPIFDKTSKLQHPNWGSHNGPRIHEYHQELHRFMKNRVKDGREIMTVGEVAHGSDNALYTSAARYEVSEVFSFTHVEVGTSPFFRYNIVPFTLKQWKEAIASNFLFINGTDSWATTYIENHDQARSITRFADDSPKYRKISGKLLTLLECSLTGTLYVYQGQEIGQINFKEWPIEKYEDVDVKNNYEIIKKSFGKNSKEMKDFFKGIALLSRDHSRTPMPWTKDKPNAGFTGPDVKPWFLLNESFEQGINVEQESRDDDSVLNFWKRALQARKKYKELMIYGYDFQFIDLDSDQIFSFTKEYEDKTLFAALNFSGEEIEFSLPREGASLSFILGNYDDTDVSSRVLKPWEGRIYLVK
# Outline: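 Test compound (200–800 μg/mL) pre-incubated 5 min at 37 °C with 2 % w/v starch (sucrose) solution in 0.2 M Tris buffer, pH 8.0. 5 mM p-nitrophenyl-α-D-glucopyranoside added intermittently, then α-glucosidase (1 U/mL), 40 min at 35 °C. Stopped with […]; absorbance read at 405 nm. % inhibition = (control − sample)/control × 100; samples above 50 % taken to IC50.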
# ABTS method = details: for IC50: read-out: ABTS scavenging IC50
# [4] = Enzyme (SEM ±) J.B Urease, IC50, mean ± SEM
# [5] = Enzyme (SEM ±) B.P Urease, IC50, mean ± SEM
SMILES,IC50 [1],IC50 [2],Types of inhibition (urease) (jack bean urease),IC50 (jack bean urease; [4]),"IC50 [3, 5]",Type of Inhibition (α-glucosidase and α-amylase) (α-Glucosidase),IC50 (ABTS method),DPPH % Scavenging ([1]; 50 μM),DPPH % Scavenging ([1]; 75 μM),DPPH % Scavenging ([1]; 100 μM),superoxide anion % scavenging ([2]; 25 μM),superoxide anion % scavenging ([2]; 50 μM),superoxide anion % scavenging ([2]; 75 μM),superoxide anion % scavenging ([2]; 100 μM),DPPH % Scavenging ([1]; 25 μM),ABTS % Scavenging (ABTS method; 10 μM),ABTS % Scavenging (ABTS method; 20 μM),ABTS % Scavenging (ABTS method; 30 μM),ABTS % Scavenging (ABTS method; 40 μM),ABTS % Scavenging (ABTS method; 50 μM),other results
"O=C1O[C@H]([C@@H](O)CO)C(O)=C1O [Ascorbic acid, reference compound]",30.4 µM and 42.2 µM and 45.1 µM and 35 µM,33.4 µM and 35.4 µM and 39.1 µM and 38 µM,,,,,,70.3 ± 0.01% and 68.2 ± 0.17% and 58.1 ± 0.05% and 69.3 ± 0.41%,85.3 ± 0.01% and 88.1 ± 0.02% and 79.1 ± 0.12% and 95.3 ± 0.01%,97.2 ± 0.2% and 94.2 ± 0.5% and 84.2 ± 0.18% and 105.2 ± 0.2%,39 ± 0.09% and 49 ± 0.05% and 35 ± 0.33% and 25 ± 0.03%,55 ± 0.05% and 53 ± 0.03% and 57 ± 0.13% and 60 ± 0.07%,77 ± 0.12% and 75 ± 0.15% and 86 ± 0.53% and 67 ± 0.11%,90 ± 0.02% and 93 ± 0.01% and 99 ± 0.11% and 82 ± 0.01%,,,,,,,
"Cc1ccc(S(=O)(=O)N(Cc2ccccc2)c2nccs2)cc1 [Compound 19, N-Benzyl-4-methyl-N-(thiazol-2-yl)benzenesulfonamide]",40.01 ± 0.01 µM,42 ± 0.15 µM,Competitive,26.15 ± 0.02 µM,29.05 ± 0.01 µM,Competitive,37.01 ± 0.04 µM,65.8 ± 0.03%,89.6 ± 0.11%,95.1 ± 0.41%,32 ± 0.07%,59 ± 0.25%,80 ± 0.11%,88 ± 0.01%,39.1 ± 0.2%,18.01 ± 0.09%,37.05 ± 0.04%,41.09 ± 0.01%,69.02 ± 0.03%,89.03 ± 0.91%,
"COc1ccc(S(=O)(=O)N(Cc2ccccc2)c2nccs2)cc1 [Compound 20, N-Benzyl-4-methoxy-N-(thiazol-2-yl)benzenesulfonamide]",43.5 ± 0.03 µM,40 ± 0.06 µM,Competitive,20.6 ± 0.41 µM,22.1 ± 0.35 µM,Non-competitive,38.01 ± 0.06 µM,49.2 ± 0.01%,56.3 ± 0.83%,80.2 ± 0.01%,31 ± 0.02%,54 ± 0.12%,79 ± 0.22%,85 ± 0.25%,35.2 ± 0.1%,15.04 ± 0.2%,22.02 ± 0.05%,45.08 ± 0.06%,61.01 ± 0.03%,82.03 ± 0.07%,
"O=S(=O)(c1ccc(Br)cc1)N(Cc1ccccc1)c1nccs1 [Compound 21, N-benzyl-4-bromo-N-(thiazol-2-yl)benzenesulfonamide]",~45.2 µM and 45.2 µM,45 ± 0.03 µM,Non-competitive,23.06 ± 0.11 µM,27 ± 0.48 µM,Competitive,~33 µM and 33 µM,63.5 ± 0.11%,90.5 ± 0.16%,99.1 ± 0.32%,33 ± 0.3%,57 ± 0.13%,82 ± 0.01%,86 ± 0.11%,35.1 ± 0.05%,15.1 ± 0.05%,30.5 ± 0.04%,46.03 ± 0.11%,72.05 ± 0.15%,90.03 ± 0.51%,
"NC(N)=S [Thiourea, reference compound]",,,,,,,,,,,,,,,,,,,,,"IC50 (jack bean urease; read-out: Enzyme (SEM ±) J.B Urease, IC50, mean ± SEM): 10.12 ± 0.08 µM; IC50 ([3]; read-out: Enzyme (SEM ±) B.P Urease, IC50, mean ± SEM): 14.08 ± 0.05 µM"

# The next lines start with results.
IC50 [1],IC50 [2],Types of inhibition (urease) (jack bean urease),IC50 (jack bean urease; [4]),"IC50 [3, 5]",Type of Inhibition (α-glucosidase and α-amylase) (α-Glucosidase),IC50 (ABTS method),SMILES,DPPH % Scavenging ([1]; 50 μM),DPPH % Scavenging ([1]; 75 μM),DPPH % Scavenging ([1]; 100 μM),superoxide anion % scavenging ([2]; 25 μM),superoxide anion % scavenging ([2]; 50 μM),superoxide anion % scavenging ([2]; 75 μM),superoxide anion % scavenging ([2]; 100 μM),DPPH % Scavenging ([1]; 25 μM),ABTS % Scavenging (ABTS method; 10 μM),ABTS % Scavenging (ABTS method; 20 μM),ABTS % Scavenging (ABTS method; 30 μM),ABTS % Scavenging (ABTS method; 40 μM),ABTS % Scavenging (ABTS method; 50 μM),other results
57.2 ± 0.07 µM,40 ± 0.06 µM,Competitive,15.31 ± 0.09 µM,18.7 ± 0.23 µM,Non-competitive,40.01 ± 0.01 µM,"O=S(=O)(c1ccccc1)N(Cc1ccccc1)c1nccs1 [Compound 22, N-Benzyl-N-(thiazol-2-yl)benzenesulfonamide]",50.1 ± 0.11%,66.1 ± 0.23%,79.5 ± 0.05%,35 ± 0.02%,57 ± 0.15%,80 ± 0.25%,87 ± 0.15%,31.4 ± 0.08%,12.04 ± 0.01%,27.2 ± 0.5%,47.03 ± 0.06%,66.11 ± 0.31%,86.13 ± 0.12%,
49.15 ± 0.05 µM,47 ± 0.11 µM,Non-competitive,25.1 ± 0.28 µM,28.02 ± 0.07 µM,Non-competitive,30.01 ± 0.11 µM,"O=S(=O)(c1ccc(Cl)cc1)N(Cc1ccccc1)c1nccs1 [Compound 23, N-benzyl-4-chloro-N-(thiazol-2-yl)benzenesulfonamide]",57.3 ± 0.01%,70.5 ± 0.16%,93.05 ± 0.32%,39 ± 0.3%,60 ± 0.56%,89 ± 0.07%,103 ± 0.19%,32.6 ± 0.21%,19.5 ± 0.05%,39.5 ± 0.24%,55.13 ± 0.13%,76.01 ± 0.5%,93.03 ± 0.31%,
47.1 ± 0.08 µM,,Non-competitive,48.1 ± 1.19 µM,53.32 ± 0.21 µM,Non-competitive,29.01 ± 0.14 µM,"O=[N+]([O-])c1ccc(S(=O)(=O)N(Cc2ccccc2)c2nccs2)cc1 [Compound 25, N-benzyl-4-nitro-N-(thiazol-2-yl)benzenesulfonamide]",57.8 ± 0.11%,71.6 ± 0.03%,85.1 ± 0.41%,,,,,35.2 ± 0.2%,09.01 ± 0.09%,28.05 ± 0.04%,43.09 ± 0.01%,70.02 ± 0.03%,81.03 ± 0.91%,"inhibition against both enzymes (J.B. and B.P urease), in words (jack bean urease): weak inhibition"
,,,,,,16.4 µM and 19.4 µM and 17.5 µM and 20.3 µM,"Cc1c(C)c2c(c(C)c1O)CCC(C)(C(=O)O)O2 (stereo not shown) [Trolox, reference compound]",,,,,,,,,36.08 ± 0.1% and 26.05 ± 0.03% and 35.01 ± 0.3% and 18.08 ± 0.1%,58.02 ± 0.62% and 55.02 ± 0.12% and 65.2 ± 0.1% and 40.02 ± 0.62%,67.03 ± 0.02% and 70.03 ± 0.01% and 77.31 ± 0.07% and 55.03 ± 0.02%,85.01 ± 0.06% and 82.01 ± 0.05% and 89.01 ± 0.5% and 84.01 ± 0.06%,105.02 ± 0.02% and 109.2 ± 0.22% and 105.12 ± 0.21% and 93.02 ± 0.02%,
